Among the data in ChEMBL document CHEMBL3352487, “Synthesis, antibacterial activity, and biological evaluation of formyl hydroxyamino derivatives as novel potent peptide deformylase inhibitors against drug-resistant bacteria” (Eur J Med Chem, 2014) are MIC and solubility values, retold here.

In brackets after ≈: the same amount, converted by molar mass.

Data set [1] has as its system Staphylococcus aureus. The data set is described as follows: Antimicrobial activity against Staphylococcus aureus WCUH29 after 24 hrs by broth microdilution method. The class given is functional. The note with it: WCUH29, 24 h. The essentials: (§1)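 Broth microdilution following NCCLS M7-A4; ATCC strains and clinical isolates from a provincial hospital.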
In data set [2] the test system is Enterococcus faecalis. Briefly: Antimicrobial activity against Enterococcus faecalis Isolate 1 after 24 hrs by broth microdilution method. Type of data set: functional. The note with it: Isolate 1, 24 h. The method in brief:
as §1

The subject of data set [3] is Staphylococcus aureus. Briefly: Antimicrobial activity against Staphylococcus aureus isolate CL 939 after 24 hrs by broth microdilution method. Type of data set: functional. The note with it: isolate CL 939, 24 h. The method in brief: (§2)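 Broth microdilution following NCCLS M7-A4, using ATCC strains and clinical isolates from a provincial hospital.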
Data set [4] concerns Staphylococcus aureus. The data set is described as follows: Antimicrobial activity against Staphylococcus aureus isolate Ealing 23 after 24 hrs by broth microdilution method. The class given is functional. The note with it: isolate Ealing 23, 24 h. The essentials:
as §2

Data set [5] is described as follows: Solubility of the compound in artificial gastric juice measured every 2 hrs for 12 hrs by HPLC analysis. The class given is ADME. The note with it: simulated gi fluid.

For the molecule `CCCC[C@H](CN(O)C=O)C(=O)N1CC=C[C@H]1C(=O)Nc1ccc(F)c[n+]1[O-]`, the MIC in data set [1] was found to be 0.125 µg/mL (≈ 0.317 µM); in data set [2], 4 µg/mL (≈ 10.1 µM); in data set [3], 0.125 µg/mL (≈ 0.317 µM); in data set [4], 0.5 µg/mL (≈ 1.27 µM). The solubility result in data set [5] is “soluble”.
